TRPC4 agonist = TRPC4 (mouse) channel activation; B-score at 10 µM; Q9QUQ5; 0.49% of 310,000 active; HEK293 TRPC4beta/mu-opioid, Fluo4 calcium fluorescence; active compounds read high;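 active means B-score above 5 SD of library B-scores, and initial fluorescence ratio not above library mean plus 5 SD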;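 further: positive B-score marks a calcium rise read as TRPC4 activation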
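Assay system – TRPC4beta and mu-opioid receptor HEK293 stable cells · Measured by – Fluo4 fluorescence, kinetic · Schedule – dye loading 45 min room temperature, 110 s kinetic read · Read-out – B-scored integrated calcium fluorescence ratio · Controls – buffer and maximal DAMGO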
TRPC6 activator = activates the mouse TRPC6 cation channel | Q61143 | HEK293-TRPC6 membrane potential dye fluorescence; active compounds read high | B-score at 10 µM | 0.13% of 310,000 active | AID 2550;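 active means B-score of the integrated fluorescence ratio above library mean plus 3 SD, and starting fluorescence ratio within library mean plus 5 SD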;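 further: higher score means more depolarization so channel activation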
Target sequence (Q61143 whole entry, looked up): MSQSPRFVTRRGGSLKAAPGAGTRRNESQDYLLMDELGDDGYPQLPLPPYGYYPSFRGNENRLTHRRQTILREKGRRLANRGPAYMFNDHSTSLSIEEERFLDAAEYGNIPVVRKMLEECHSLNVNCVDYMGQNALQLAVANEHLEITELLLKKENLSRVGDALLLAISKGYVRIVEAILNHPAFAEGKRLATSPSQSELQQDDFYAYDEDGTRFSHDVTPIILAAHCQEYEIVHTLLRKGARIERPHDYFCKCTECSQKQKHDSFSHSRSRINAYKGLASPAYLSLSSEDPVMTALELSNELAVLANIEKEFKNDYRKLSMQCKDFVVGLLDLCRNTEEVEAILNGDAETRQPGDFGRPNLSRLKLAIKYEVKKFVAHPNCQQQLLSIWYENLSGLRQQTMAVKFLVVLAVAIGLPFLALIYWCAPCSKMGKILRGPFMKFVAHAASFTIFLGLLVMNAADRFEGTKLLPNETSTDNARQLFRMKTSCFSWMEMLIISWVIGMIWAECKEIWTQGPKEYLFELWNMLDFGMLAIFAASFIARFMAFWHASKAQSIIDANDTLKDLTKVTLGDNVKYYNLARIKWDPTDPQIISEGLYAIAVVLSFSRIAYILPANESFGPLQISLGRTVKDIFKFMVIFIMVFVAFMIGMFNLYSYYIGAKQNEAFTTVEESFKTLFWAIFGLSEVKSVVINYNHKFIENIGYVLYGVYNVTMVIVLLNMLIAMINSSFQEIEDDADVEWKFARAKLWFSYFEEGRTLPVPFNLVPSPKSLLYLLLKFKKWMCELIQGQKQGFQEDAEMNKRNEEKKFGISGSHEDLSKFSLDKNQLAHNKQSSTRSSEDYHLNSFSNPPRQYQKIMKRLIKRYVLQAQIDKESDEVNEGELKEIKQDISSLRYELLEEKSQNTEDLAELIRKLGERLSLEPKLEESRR
TRPC4 potent = allosteric potentiators of mouse TRPC4 channel | Q9QUQ5 | HEK293 TRPC4beta/mu-opioid, DAMGO EC20, Fluo-4 Ca2+ flux; active compounds read high | B-score at 10 µM | 0.42% of 310,000 active | AID 2227;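 active means B-score of calcium response area above 5 SD of library B-scores, with initial fluorescence ratio within 5 SD of library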;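 further: B-score of integrated fluorescence ratio over time as area under calcium response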
TRPC4 inh = TRPC4 (mouse) channel inhibition; Q9QUQ5; HEK293 TRPC4beta/mu-opioid, DAMGO-evoked Fluo4 calcium flux; active compounds read low; B-score at 10 µM; 0.39% of 300,000 active; AID 2247;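 active means B-score over 3 SD under the library average, no early fluorescence shift, positive overall ratio signal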
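material = TRPC4beta/mu-opioid receptor HEK293 cell line | probe or stimulus = sequential submaximal and maximal DAMGO stimulation | compound dosing = one concentration per compound | measured by = Fluo4 Ca2+ flux fluorescence | evaluation = integrated fluorescence ratio relative to baseline, converted to per-well B score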
TRPC6 inhibitor = mouse TRPC6 channel inhibition; Q61143; HEK293-TRPC6, membrane potential dye, ACh-evoked depolarization; active compounds read low; B-score at 10 µM; 1.1% of 310,000 active;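 active means B-score under library mean minus 3 SD, initial fluorescence not abnormally high, positive integrated signal ratio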;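 further: B-score derived from integrated fluorescence ratio over the kinetic read; more negative B-score means stronger inhibition of depolarization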
TRPC4 sel inh 2 = second check of whether TRPC6 inhibitors also affect mouse TRPC4; inhibition, % at 10 µM; 42% of 920 active; HEK293 TRPC4/MOR, membrane potential dye fluorescence; channel activated by saturating DAMGO dose; shares compounds with TRPC6 inhibitor;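 active means compounds whose fluorescence signal differed from control wells by over 3 SD, either direction, in both duplicate plates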
TRPC4 spec = tests whether TRPC6 inhibitors also affect mouse TRPC4; AID 2777; HEK293 TRPC4/mu-opioid, membrane potential fluorescence; 61% of 920 active; shares compounds with TRPC6 inhibitor; activity change, negative = inhibition, % at 10 µM;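 active means rise or fall in signal beyond 3 SD of buffer-only wells in both replicate plates, either sign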;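 further: integrated kinetic ratio of fluorescence range over baseline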
HEK293 MPD ctr 2-1 = second counter-screen for TRPC6 inhibitors: parental HEK293 cells. signal change vs control, % at 10 µM. AID 2779. shares compounds with TRPC6 inhibitor. 31% of 920 active. parental HEK293 membrane potential dye fluorescence; maximal acetylcholine challenge after compound addition;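 active means membrane potential signal moving either way by over 3 SD of the maximum-effect control, in both duplicate plates, meaning non-specific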
HEK293 MPD ctr-1 = checks TRPC6 inhibitor effects in parental HEK293 cells; shares compounds with TRPC6 inhibitor; parental HEK293 membrane potential dye fluorescence; membrane potential signal change, % at 10 µM; 60% of 920 active; AID 2780;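 active means membrane potential signal shifting up or down by more than 3 SD of buffer-only wells, on both duplicate plates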
HEK293 MPD ctr-2 = checks TRPC6 modulator effects in parental HEK293 cells; shares compounds with TRPC6 inhibitor; membrane potential dye fluorescence; 51% of 2,400 active; membrane potential signal change, % at 10 µM;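 active means membrane potential signal moves up or down beyond 5 SD from buffer-only wells, on both duplicate plates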
HEK293 MPD ctr 2-2 = second counter-screen for TRPC6 modulators: effect in parental HEK293 cells; shares compounds with TRPC6 inhibitor; membrane potential dye fluorescence; after compound, maximal acetylcholine stimulation; inhibition, % at 10 µM; 14% of 2,400 active;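 active means membrane potential signal drops by more than 5 SD from the mean control signal, in both duplicate plates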;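 further: plate controls were acetylcholine ECmax control wells for no effect and buffer only wells for full effect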
TRPC4/MOR mod = selectivity of TRPC6 modulators against mouse TRPC4; percent change from control (negative = decrease, positive = increase), % at 10 µM; shares compounds with TRPC6 inhibitor; HEK293 TRPC4/mu-opioid, membrane potential fluorescence; 69% of 2,400 active;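 active means membrane potential signal moved up or down beyond 5 SD of buffer control wells, in both duplicate plates, actives on both sides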;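 further: plate controls were assay buffer wells for no effect and DAMGO maximal-effect wells for full effect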
TRPC4/MOR inh 2 = second check of whether TRPC6 modulators also affect mouse TRPC4. shares compounds with TRPC6 inhibitor. HEK293 TRPC4/mu-opioid, membrane potential dye fluorescence; stimulated with maximal-effect DAMGO. inhibition, % at 10 µM. 55% of 2,400 active. AID 488928;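 active means drop in membrane potential signal beyond 5 SD of the control wells in both duplicate plates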;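 further: TRPC4 counter screen for TRPC6 hits run under conditions tuned for TRPC6 not TRPC4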
TRPC6 inh conf = confirmation of mouse TRPC6 inhibitors; shares compounds with TRPC6 inhibitor; 43% of 3,300 active; inhibition, % at 10 µM; AID 488960; HEK293-TRPC6, membrane potential dye, ACh-evoked depolarization;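 active means fluorescence ratio falls more than 5 SD below the full-stimulation control mean, in both duplicate runs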;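 further: integrated fluorescence ratio of peak minus minimum over baseline after agonist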
TRPC6 act confirm = mouse TRPC6 activator confirmation; shares compounds with TRPC6 inhibitor; HEK293-TRPC6 membrane potential dye fluorescence, FDSS; activation, % at 10 µM; 11% of 2,800 active;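 active means ratio signal rise beyond 5 SD above unstimulated control wells' mean, seen in both duplicate runs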;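 further: plate controls were buffer EC0 wells for no effect and acetylcholine ECmax response for full effect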
* marks the source's active call; other numbers are inactive results; i = inactive; . = no result given. An excerpt weighted towards active compounds, which were near 2.3% of everything screened.

SMILES	TRPC4 agonist	TRPC6 activator	TRPC4 potent	TRPC4 inh	TRPC6 inhibitor	HEK293 MPD ctr-2	HEK293 MPD ctr 2-2	TRPC4/MOR mod	TRPC4/MOR inh 2	TRPC6 inh conf	TRPC6 act confirm	others
O=C(NN1C(=O)C2C(c3ccccc3)C=CC(c3ccccc3)C2C1=O)c1cccc(Br)c1 (centres undefined)	i	i	i	i	i	.	.	.	.	.	.
O=C(CSc1ncccn1)N1CCN(C(=O)CSc2ncccn2)CC1	i	i	i	i	i	.	.	.	.	.	.
CS(=O)(=O)N1CCC(C(=O)Nc2ccc(F)cc2)CC1	i	i	i	i	i	.	.	.	.	.	.
Cc1ccc(-n2cc(CNCCN3CCOC3=O)c(-c3cccc(C)c3)n2)cc1	i	i	i	i	-5.82*	i	i	10.0%*	58.0%*	i	i
Cc1ccccc1NC(=O)CN1CCOCC1	i	13.5*	i	i	i	i	i	i	i	i	i
CCC(=O)N(Cc1cc(=O)[nH]c2ccccc12)c1ccc(C)cc1C	i	i	i	i	i	.	.	.	.	.	.
CCC(C)NC(=O)c1ccc(C)c(NC(=O)C2=C(C)OCCS2)c1 (centres undefined)	i	i	i	i	i	.	.	.	.	.	.
COc1ccc(OCC(=O)NC2CCCN(Cc3ccc(Cl)cc3)C2)cc1 (centres undefined)	i	i	15*	i	-6.15*	116.5%*	i	23.5%*	i	50.5%*	.
CN(C)C(CNc1ccc(S(C)(=O)=O)cc1[N+](=O)[O-])Cc1ccccc1 (centres undefined)	i	i	i	i	-5.09*	i	i	i	31.5%*	i	i
COc1cccc(N2CC(NS(=O)(=O)c3ccc4ccccc4c3)CC2=O)c1 (centres undefined)	i	i	i	i	i	.	.	.	.	.	.
O=C(Nc1ccccc1C(=O)Nc1nnc(C(F)(F)F)s1)c1ccccc1	i	i	i	i	-6.96*	.	.	.	.	84.4%*	i	TRPC4 sel inh 2=i;TRPC4 spec=16.4%*;HEK293 MPD ctr 2-1=i;HEK293 MPD ctr-1=11.0%*
Cc1ccc(SCc2cc(=O)n3ccsc3n2)c(C)c1	i	i	i	i	i	.	.	.	.	.	.
CC(=O)c1ccc(NC(=O)Nc2ccncc2)cc1	43*	i	i	-6*	-5.22*	-142.5%*	73.5%*	-11.5%*	52.0%*	48.0%*	i
COc1ccc(-c2cn(-c3ccc(Cl)cc3)c3[n+]2CCCCC3)cc1	i	i	i	i	i	.	.	.	.	.	.

Screening data (PubChem)
